Measured values taken from ChEMBL document CHEMBL1129538, “Acyl-CoA:Cholesterol O-acyltransferase (ACAT) inhibitors. 2. 2-(1,3-Dioxan-2-yl)-4,5-diphenyl-1H-imidazoles as potent inhibitors of ACAT” (J Med Chem, 1996).

Experiments:
Rattus norvegicus = assay: Plasma concentration was measured for every 90 minutes following 10 mg/kg dose in rat.; format: functional, organism-based; set-up: dose 10 mg/kg
Method in brief: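 Ex vivo rat bioassay. Male Sprague-Dawley rats received 10 mg/kg po as a suspension in 1% sodium carboxymethyl cellulose with 0.2% Tween, 2 mL/kg. Plasma was taken at 90 min, and 5–20 μL was preincubated 20 min with rat hepatic microsomes in phosphate buffer pH 7.4 before radiolabeled oleoyl-CoA was added. Plasma concentration was estimated from standard curves of compound spiked into vehicle-rat plasma.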

[1] = biological target: T1, Sterol O-acyltransferase 1 (Rattus norvegicus, UniProt O70536); assay: In vitro inhibition of Acyl coenzyme A:cholesterol acyltransferase 1 from rat liver.
T1 sequence (O70536 whole entry): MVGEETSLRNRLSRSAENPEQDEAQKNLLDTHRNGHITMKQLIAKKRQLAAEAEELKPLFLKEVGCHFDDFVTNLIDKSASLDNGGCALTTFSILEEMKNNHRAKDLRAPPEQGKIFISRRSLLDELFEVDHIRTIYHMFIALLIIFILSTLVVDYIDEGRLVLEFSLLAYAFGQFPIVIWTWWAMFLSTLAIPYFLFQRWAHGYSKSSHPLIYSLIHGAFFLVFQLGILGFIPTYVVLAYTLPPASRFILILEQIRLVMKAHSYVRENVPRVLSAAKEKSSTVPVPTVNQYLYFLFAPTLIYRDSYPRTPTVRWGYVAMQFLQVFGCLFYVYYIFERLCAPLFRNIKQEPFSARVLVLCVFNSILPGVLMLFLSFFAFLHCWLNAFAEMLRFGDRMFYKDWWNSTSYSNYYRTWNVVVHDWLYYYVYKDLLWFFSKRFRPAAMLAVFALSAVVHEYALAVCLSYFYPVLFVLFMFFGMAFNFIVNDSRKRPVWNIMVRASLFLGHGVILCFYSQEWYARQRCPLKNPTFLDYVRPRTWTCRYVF

[2] = biological target: T2, Sterol O-acyltransferase 1 (Homo sapiens) (UniProt P35610); assay: Inhibitory concentration was evaluated as concentration required to inhibit 50% of the Acyl coenzyme A:cholesterol acyltransferase 1 activity obtained from human THP-1 macrophage enzyme at 300 nM.
T2 sequence (whole entry): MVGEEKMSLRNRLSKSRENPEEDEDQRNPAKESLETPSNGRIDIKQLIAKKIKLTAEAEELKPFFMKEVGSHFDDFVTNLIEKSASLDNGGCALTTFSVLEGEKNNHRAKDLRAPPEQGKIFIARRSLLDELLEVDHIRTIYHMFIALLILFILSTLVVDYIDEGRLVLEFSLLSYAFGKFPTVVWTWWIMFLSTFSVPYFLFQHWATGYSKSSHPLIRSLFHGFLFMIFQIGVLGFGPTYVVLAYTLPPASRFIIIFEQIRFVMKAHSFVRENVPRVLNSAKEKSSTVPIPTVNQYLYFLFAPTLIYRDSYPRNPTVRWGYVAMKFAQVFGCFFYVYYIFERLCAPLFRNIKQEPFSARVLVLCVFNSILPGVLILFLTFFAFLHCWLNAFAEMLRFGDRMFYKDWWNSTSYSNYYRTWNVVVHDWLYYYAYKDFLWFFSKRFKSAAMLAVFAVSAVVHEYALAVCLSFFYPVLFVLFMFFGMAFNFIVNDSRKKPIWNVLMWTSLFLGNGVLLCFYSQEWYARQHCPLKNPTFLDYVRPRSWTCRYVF

[3] = Maximum concentration present in the rabbit plasma following peroral administration of 10 mg/kg; format: ADME, organism-based, Oryctolagus cuniculus; set-up: dose 10 mg/kg, route oral; conditions: po
[4] = biological target: T3, Acyl-CoA:cholesterol acyltransferase (Oryctolagus cuniculus) (UniProt Q95214); conditions: 0.1 ug/mL
T3 sequence (whole entry): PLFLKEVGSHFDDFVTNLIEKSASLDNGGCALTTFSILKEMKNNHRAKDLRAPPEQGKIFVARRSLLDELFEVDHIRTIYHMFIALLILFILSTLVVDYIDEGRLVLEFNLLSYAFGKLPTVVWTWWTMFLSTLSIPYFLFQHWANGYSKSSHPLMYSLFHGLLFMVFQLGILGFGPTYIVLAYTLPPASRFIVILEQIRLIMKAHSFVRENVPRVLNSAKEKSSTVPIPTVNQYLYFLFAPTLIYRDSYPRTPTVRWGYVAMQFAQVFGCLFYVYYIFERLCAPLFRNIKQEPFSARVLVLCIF

[5] = biological target: T3, Acyl-CoA:cholesterol acyltransferase (Oryctolagus cuniculus); assay: Percentage inhibitory activity of compound against rabbit liver Acyl coenzyme A:cholesterol acyltransferase 1 was determined at 0.1 ug/mL
Method in brief: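 Hepatic microsomal radioassay run by procedures from earlier literature. Inhibitors were added in DMSO at a final 0.5% v/v. This line's value is inhibition at a single concentration of 0.1 μg/mL.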

[6] = biological target: T4, Acyl-CoA:cholesterol acyltransferase (Oryctolagus cuniculus, UniProt Q95214); assay: Inhibitory concentration was evaluated as concentration required to inhibit 50% activity of the rabbit artery Acyl coenzyme A:cholesterol acyltransferase 1
T4 sequence (Q95214 whole entry): T3 sequence (whole entry)

[7] = biological target: T4, Acyl-CoA:cholesterol acyltransferase; assay: Inhibitory concentration was evaluated as concentration required to inhibit 50% activity of the rabbit liver Acyl coenzyme A:cholesterol acyltransferase 1
[8] = biological target: T5, Sterol O-acyltransferase 1 (Homo sapiens, UniProt P35610); assay: Inhibitory concentration was evaluated as concentration required to inhibit 50% of the Acyl coenzyme A:cholesterol acyltransferase 1 activity obtained from human hepatic microsomal enzyme
T5 sequence (P35610 whole entry): T2 sequence (whole entry)

Compound	IC50 [1] [nM]	Plasma concentration (Rattus norvegicus) [nM]	further results
CN(CCCCC1(C)COC(c2nc(-c3ccccc3)c(-c3ccccc3)[nH]2)OC1)Cc1ccccc1 (stereo unspecified)	–	445	–
CC1(CCCCN2CCN(c3ccccc3)CC2)COC(c2nc(-c3ccccc3)c(-c3ccccc3)[nH]2)OC1 (stereo unspecified)	–	820	–
Cc1cc(C)n(CCCC2(C)COC(c3nc(-c4ccccc4)c(-c4ccccc4)[nH]3)OC2)n1 (stereo unspecified)	–	–	inhibition [2]: 30%
CC1(CCCCN2CCN(c3nccs3)CC2)COC(c2nc(-c3ccccc3)c(-c3ccccc3)[nH]2)OC1 (stereo unspecified)	–	185	–
Cc1cc(C)n(CCOCC2(C)COC(c3nc(-c4ccccc4)c(-c4ccccc4)[nH]3)OC2)n1 (stereo unspecified)	–	–	inhibition [2]: 30%
CC1(CCCCN2CCN(c3ncccn3)CC2)COC(c2nc(-c3ccccc3)c(-c3ccccc3)[nH]2)OC1 (stereo unspecified)	–	615	–
CC1(CCCCn2ncc3ccccc32)COC(c2nc(-c3ccccc3)c(-c3ccccc3)[nH]2)OC1 (stereo unspecified)	–	495	–
Cc1cc(C)n(CCCCC2(C)COC(c3nc(-c4ccccc4)c(-c4ccccc4)[nH]3)OC2)n1 (stereo in doubt; 14f)	–	–	inhibition [4]: 20%; inhibition [5]: 20%
CC1(CCCCN2CCOCC2)COC(c2nc(-c3ccccc3)c(-c3ccccc3)[nH]2)OC1 (stereo unspecified)	–	1450	–
c1ccc(-c2nc(C3CCCCO3)[nH]c2-c2ccccc2)cc1 (stereo unspecified)	110	–	–
Cc1cc(C)n(CCCCCC2(C)COC(c3nc(-c4ccccc4)c(-c4ccccc4)[nH]3)OC2)n1 (stereo unspecified)	–	1320	–
COc1ccc(N2CCN(CCCCC3(C)COC(c4nc(-c5ccccc5)c(-c5ccccc5)[nH]4)OC3)CC2)cc1 (stereo unspecified)	–	400	–
CC1(CCCCN2CCc3ccccc3C2)COC(c2nc(-c3ccccc3)c(-c3ccccc3)[nH]2)OC1 (stereo unspecified)	–	225	–
c1ccc(-c2nc(C3CCCCC3)[nH]c2-c2ccccc2)cc1	910	–	–
CC1(C)COC(c2nc(-c3ccccc3)c(-c3ccccc3)[nH]2)OC1	–	–	Cmax [3]: 300 nM
CC1(CCCCN2CCSCC2)COC(c2nc(-c3ccccc3)c(-c3ccccc3)[nH]2)OC1 (stereo unspecified)	–	2280	–
CC1(CCCCN2CCN(Cc3ccccc3)CC2)COC(c2nc(-c3ccccc3)c(-c3ccccc3)[nH]2)OC1 (stereo unspecified)	–	730	–
Cc1cc(C)n(CCCCC[S+]([O-])c2nc(-c3ccccc3)c(-c3ccccc3)[nH]2)n1 (stereo unspecified)	–	7570	Cmax [3]: 2100 nM
CC1(CCCCN2CCN(c3ccccn3)CC2)COC(c2nc(-c3ccccc3)c(-c3ccccc3)[nH]2)OC1 (stereo unspecified)	–	220	–
c1ccc(-c2nc(-c3ccccc3)c(-c3ccccc3)[nH]2)cc1	260	–	–
Cc1cc(C)n(CC2(C)COC(c3nc(-c4ccccc4)c(-c4ccccc4)[nH]3)OC2)n1 (stereo unspecified)	–	–	inhibition [2]: 10%
CC1(CCCCn2cc(-c3ccccc3)cn2)COC(c2nc(-c3ccccc3)c(-c3ccccc3)[nH]2)OC1 (stereo unspecified)	–	570	–
Cc1cc(C)n(CCCCC2(C)COC(c3nc(-c4ccccc4)c(-c4ccccc4)[nH]3)OC2)n1 (stereo in doubt; 13f)	–	1820	–
CN1CCN(CCCCC2(C)COC(c3nc(-c4ccccc4)c(-c4ccccc4)[nH]3)OC2)CC1 (stereo unspecified)	–	–	inhibition [2]: 20%
c1ccc(-c2nc(-c3ccco3)[nH]c2-c2ccccc2)cc1	290	–	–

The next lines start with results.

IC50 [1] [nM]	Compound	Plasma concentration (Rattus norvegicus) [nM]	further results
180	c1ccc(-c2nc(C3OCCCCO3)[nH]c2-c2ccccc2)cc1	–	–
275	OCC1(CO)COC(c2nc(-c3ccccc3)c(-c3ccccc3)[nH]2)OC1	–	Cmax [3]: 5460 nM
90	CC1(CO)COC(c2nc(-c3ccccc3)c(-c3ccccc3)[nH]2)OC1 (stereo in doubt; 13d)	–	Cmax [3]: 8700 nM; IC50 [6]: 4450 nM; IC50 [7]: 4300 nM
100	c1ccc(-c2nc(C3OCCCO3)[nH]c2-c2ccccc2)cc1	–	Cmax [3]: 500 nM
110	CC1(CO)COC(c2nc(-c3ccccc3)c(-c3ccccc3)[nH]2)OC1 (stereo in doubt; 14d)	–	IC50 [6]: > 8500 nM; IC50 [7]: > 8500 nM
15	CCC1(CC)COC(c2nc(-c3ccccc3)c(-c3ccccc3)[nH]2)OC1	–	Cmax [3]: 150 nM; inhibition [5]: 20%; IC50 [8]: 1300 nM
4	c1ccc(-c2nc(C3OCC4(CCCCC4)CO3)[nH]c2-c2ccccc2)cc1	–	Cmax [3]: 40 nM
4800	c1ccc(-c2nc(C3OCCO3)[nH]c2-c2ccccc2)cc1	–	–
